Experimental data: ChEMBL document CHEMBL4184319, “Fluorescent-Labeled Selective Adenosine A2B Receptor Antagonist Enables Competition Binding Assay by Flow Cytometry” (J Med Chem, 2018)

Assays:
[1] = Selectivity ratio of Ki for adenosine A2A receptor in rat brain striatal membranes to Ki for recombinant human adenosine A2B receptor expressed in CHO cell membranes; format: cell-based
[2] = molecular target: Adenosine receptor A2a (Rattus norvegicus, UniProt P30543); assay: Displacement of [3H]MSX-2 from adenosine A2A receptor in rat brain striatal membranes after 30 mins by liquid scintillation counting method; format: cell membranes, Striatum, Membrane
Adenosine receptor A2a, sequence (P30543 whole entry): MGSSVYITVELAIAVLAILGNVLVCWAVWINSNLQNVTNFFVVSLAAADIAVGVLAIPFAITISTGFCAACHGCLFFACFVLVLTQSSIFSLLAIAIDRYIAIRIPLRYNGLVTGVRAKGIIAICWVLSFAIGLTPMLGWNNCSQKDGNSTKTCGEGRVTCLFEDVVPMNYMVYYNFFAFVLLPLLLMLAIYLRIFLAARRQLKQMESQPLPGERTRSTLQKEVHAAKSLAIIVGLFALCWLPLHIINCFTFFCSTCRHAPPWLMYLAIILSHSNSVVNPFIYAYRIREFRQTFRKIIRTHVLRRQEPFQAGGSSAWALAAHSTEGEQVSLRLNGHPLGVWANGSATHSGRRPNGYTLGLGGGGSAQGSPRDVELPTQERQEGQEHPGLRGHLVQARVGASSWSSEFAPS
How it was run: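 [³H]MSX-2 (1 nM) used with rat striatal or human A2A-HEK membranes, 30 min at rt. Membranes pre-incubated 10-15 min with ADA 0.12 IU/mL. DMSO 2.5 % final. GF/B filtration, then scintillation counting. Curves used 6-7 concentrations over 3 log units. At least three experiments, in duplicate (human) or triplicate (rat).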

[3] = molecular target: T1, Adenosine receptor A2b (Homo sapiens, UniProt P29275); assay: Displacement of [3H]PSB-603 from recombinant human adenosine A2B receptor expressed in CHO cell membranes after 75 mins by liquid scintillation counting method
T1 sequence (P29275 whole entry): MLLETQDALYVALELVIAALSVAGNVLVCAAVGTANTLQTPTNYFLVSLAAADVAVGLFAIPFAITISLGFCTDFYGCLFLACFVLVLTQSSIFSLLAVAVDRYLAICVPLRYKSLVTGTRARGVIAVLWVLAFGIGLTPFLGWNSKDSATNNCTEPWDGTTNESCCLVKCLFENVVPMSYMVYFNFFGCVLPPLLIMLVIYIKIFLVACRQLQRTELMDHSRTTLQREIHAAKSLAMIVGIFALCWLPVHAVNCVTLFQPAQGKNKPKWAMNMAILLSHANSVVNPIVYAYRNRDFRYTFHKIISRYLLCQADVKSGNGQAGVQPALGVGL
How it was run: (§1)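 [³H]PSB-603 (0.3 nM) used with CHO membranes expressing human, mouse or rat A2BAR, 75 min at rt. Membranes pre-incubated 10-15 min with ADA 0.12 IU/mL. Nonspecific binding defined with 10 µM DPCPX. DMSO 2.5 % final. Filtration on GF/B with ice-cold 50 mM Tris-HCl pH 7.4 containing 0.1 % BSA, then scintillation counting. Curves used 6-7 concentrations over 3 log units. At least three experiments.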

[4] = molecular target: T1, Adenosine receptor A2b; assay: Antagonist activity at recombinant human adenosine A2B receptor expressed in CHO cell membranes assessed as inhibition of NECA-induced cAMP accumulation preincubated for 1 hr followed by NECA induction measured after 5 mins in presence of [3H]cAMP and bovine cAMP-binding protein by liquid scintillation counting method; format: functional
How it was run: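 CHO cells stably expressing human A2BAR, pre-incubated with antagonist dilutions for 1 h at 37°C, then stimulated with NECA (10 µM final) for 5 min at 37°C. Reaction stopped with hot (90 °C) lysis solution (4 mM EDTA, 0.01 % Triton X100). cAMP quantified by radioactive competition with [³H]cAMP and bovine adrenal cAMP-binding protein. Response expressed as % of NECA response without antagonist. Means ± SEM, three independent experiments in duplicate.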

[5] = molecular target: T2, Adenosine receptor A1 (Rattus norvegicus, UniProt P25099); assay: Displacement of [3H]CCPA from adenosine A1 receptor in rat brain cortical membranes after 90 mins by liquid scintillation counting method; format: cell membranes
T2 sequence (P25099 whole entry): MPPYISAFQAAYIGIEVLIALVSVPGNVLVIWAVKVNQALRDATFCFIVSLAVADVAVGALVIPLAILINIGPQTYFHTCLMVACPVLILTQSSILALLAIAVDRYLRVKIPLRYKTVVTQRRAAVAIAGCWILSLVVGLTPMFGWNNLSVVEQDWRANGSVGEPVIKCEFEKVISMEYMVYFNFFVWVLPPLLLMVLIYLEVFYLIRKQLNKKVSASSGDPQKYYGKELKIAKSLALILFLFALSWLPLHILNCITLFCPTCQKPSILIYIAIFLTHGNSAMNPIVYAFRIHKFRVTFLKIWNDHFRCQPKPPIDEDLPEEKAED
How it was run: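 [³H]CCPA (1 nM) used with rat brain cortical or human A1-CHO membranes, 90 min at rt. Membranes pre-incubated 10-15 min with ADA 0.12 IU/mL. Nonspecific binding defined with 10 µM CADO. Compounds dissolved in DMSO, 2.5 % final. Filtration on GF/B filters with ice-cold Tris-HCl washes, then scintillation counting. Curves used 6-7 concentrations spanning 3 log units. At least three experiments, in duplicate (human) or triplicate (rat).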

[6] = molecular target: T3, Adenosine receptor A3 (Homo sapiens, UniProt P0DMS8); assay: Displacement of [3H]PSB-11 from recombinant human adenosine A3 receptor expressed in CHO cell membranes after 45 mins by liquid scintillation counting method
T3 sequence (P0DMS8 whole entry): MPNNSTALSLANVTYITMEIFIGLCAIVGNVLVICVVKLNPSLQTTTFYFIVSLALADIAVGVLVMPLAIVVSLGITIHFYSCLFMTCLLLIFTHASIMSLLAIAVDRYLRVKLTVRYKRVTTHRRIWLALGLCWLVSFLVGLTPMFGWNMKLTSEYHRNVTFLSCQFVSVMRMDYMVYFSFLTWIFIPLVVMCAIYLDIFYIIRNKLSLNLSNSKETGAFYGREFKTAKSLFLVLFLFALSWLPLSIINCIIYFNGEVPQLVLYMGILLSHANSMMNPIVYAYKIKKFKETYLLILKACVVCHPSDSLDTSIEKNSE
How it was run: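 Human A3-CHO membranes incubated with [³H]PSB-11 (1 nM) for 45 min at rt, after 10-15 min pre-incubation with ADA 0.12 IU/mL. Nonspecific binding defined with 100 µM R-PIA. DMSO 2.5 % final. GF/B filtration, then scintillation counting. Curves used 6-7 concentrations over 3 log units. At least three experiments in duplicate.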

[7] = molecular target: T2, Adenosine receptor A1; assay: Displacement of [3H]-ADAC from adenosine A1 receptor in rat cerebral cortex membranes after 120 mins by filter binding method; format: cell membranes, Membrane
[8] = molecular target: T2, Adenosine receptor A1; assay: Displacement of [3H]-CHA from adenosine A1 receptor in rat cortical membranes; format: cell membranes
[9] = molecular target: Adenosine receptor A1 (Rattus norvegicus) (UniProt P25099); assay: Displacement of [3H]-CHA from adenosine A1 receptor in rat striatal membranes
[10] = molecular target: T4, Adenosine receptor A3 (Rattus norvegicus, UniProt P28647); assay: Displacement of [3H]-(R)-PIA from adenosine A3 receptor in rat testis membranes; format: cell membranes, Membrane
T4 sequence (P28647 whole entry): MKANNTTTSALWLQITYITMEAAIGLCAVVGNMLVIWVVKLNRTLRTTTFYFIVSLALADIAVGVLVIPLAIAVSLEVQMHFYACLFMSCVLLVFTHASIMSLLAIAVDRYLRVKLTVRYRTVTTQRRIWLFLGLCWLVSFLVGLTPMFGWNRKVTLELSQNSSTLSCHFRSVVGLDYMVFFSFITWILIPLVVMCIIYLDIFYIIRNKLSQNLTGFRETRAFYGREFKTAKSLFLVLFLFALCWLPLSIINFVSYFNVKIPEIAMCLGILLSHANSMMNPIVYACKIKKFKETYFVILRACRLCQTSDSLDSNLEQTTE

[11] = organism: Homo sapiens; assay: Selectivity ratio of Ki for recombinant human adenosine A3 receptor expressed in CHO cell membranes to Ki for recombinant human adenosine A2B receptor expressed in CHO cell membranes; format: cell-based
[12] = molecular target: T5, Adenosine receptor A2b (Mus musculus, UniProt Q60614); assay: Displacement of [3H]PSB-603 from recombinant mouse adenosine A2B receptor expressed in CHO cell membranes after 75 mins by liquid scintillation counting method; how it was run: as §1
T5 sequence (Q60614 whole entry): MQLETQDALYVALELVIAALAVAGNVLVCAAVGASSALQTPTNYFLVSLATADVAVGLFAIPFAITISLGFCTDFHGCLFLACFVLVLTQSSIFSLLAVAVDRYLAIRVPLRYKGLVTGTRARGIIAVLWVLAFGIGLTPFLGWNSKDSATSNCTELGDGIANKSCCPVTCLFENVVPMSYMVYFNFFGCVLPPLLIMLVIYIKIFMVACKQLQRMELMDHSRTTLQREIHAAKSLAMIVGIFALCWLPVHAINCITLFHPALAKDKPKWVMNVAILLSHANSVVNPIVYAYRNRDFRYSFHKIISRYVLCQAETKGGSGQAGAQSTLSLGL

Row | Structure (SMILES) | Ratio Ki [1] | Ki [2] [nM] | Ki [3] [nM] | IC50 [4] [nM] | Ki [5] [nM] | Ki [6] [nM] | further results
1 | CCCn1c(=O)[nH]c2nc(-c3ccc(OCC(=O)NCCc4ccccc4)cc3)[nH]c2c1=O | > 150 | > 10000 | 7.45 | 141 | 7.85 | > 10000 | –
2 | O=C(Cc1ccc(NC(=O)Cc2ccc(Nc3ncnc4c3ncn4[C@@H]3O[C@H](CO)[C@@H](O)[C@H]3O)cc2)cc1)NCCNC(=S)Nc1ccc(-c2c3ccc(=O)cc-3oc3cc(O)ccc23)c(C(=O)O)c1 | – | – | – | – | – | – | Ki [7]: 7.1 nM
3 | O=C(Cc1ccc(NC(=O)Cc2ccc(Nc3ncnc4c3ncn4[C@@H]3O[C@H](CO)[C@@H](O)[C@H]3O)cc2)cc1)NCCNc1ccc([N+](=O)[O-])c2nonc12 | – | – | – | – | – | – | Ki [7]: 4.3 nM
4 | CCNC(=O)[C@H]1O[C@@H](n2cnc3c(NCCCCCCNS(=O)(=O)c4cccc5c(N(C)C)cccc45)ncnc32)[C@H](O)[C@@H]1O | – | – | – | – | – | – | Ki [8]: 27 nM; Ki [9]: 4600 nM; Ki [10]: 3600 nM
5 | CCCn1c(=O)[nH]c2nc(-c3ccc(OCC(=O)NCc4ccccc4)cc3)[nH]c2c1=O | > 150 | > 10000 | 7 | 135 | 27.2 | 266 | Ratio Ki [11]: 38
6 | CCCn1c(=O)[nH]c2nc(-c3ccc(OCC(=O)NCCCc4ccccc4)cc3)[nH]c2c1=O | > 150 | > 10000 | 27.9 | 174 | 35.3 | 2990 | –
7 | Cn1c(=O)c2c(ncn2C)n(C)c1=O [CAFFEINE] | – | – | – | – | – | – | Ki [12]: 23000 nM
